From PubChem BioAssay
A selection: hits, their analogues and other compounds. The true share with any hit is near 2.9%.
VIM-2 inhibitor: blocks Pseudomonas aeruginosa VIM-2 metallo-beta-lactamase; purified VIM-2, nitrocefin hydrolysis, epi-absorbance fluorescence; inhibition, % at 5.6 µM; 290,000 tested, 0.89% active; AID 1527;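 active means inhibition above the mean of all tested compounds plus 3 SD, cutoff set per screening run, cut at about 7.5% in these data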;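 further: red hydrolysis product quenches plate fluorescence so inhibitors raise well fluorescence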
DNA FID counter: counter-screen for HCV NS3 helicase inhibitors: DNA intercalator displacement; AID 1845; 290,000 tested, 0.17% active; DNA fluorescent intercalator displacement, fluorescence; inhibition, % at 7.9 µM; in the data active means inhibition above about 37%;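 further: higher means more ethidium bromide displaced from hairpin DNA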
UBC9 SUMO inh: inhibitors of human SUMOylation (UBC9); AID 2006; P63279; 290,000 tested, 0.36% active; inhibition, % at 35 µM; HTRF SUMOylation assay, SAE1/SAE2 + UBC9, in vitro; in the data active means inhibition above about 50%, passing the limit was not always enough
Target sequence (P63279 whole entry, looked up): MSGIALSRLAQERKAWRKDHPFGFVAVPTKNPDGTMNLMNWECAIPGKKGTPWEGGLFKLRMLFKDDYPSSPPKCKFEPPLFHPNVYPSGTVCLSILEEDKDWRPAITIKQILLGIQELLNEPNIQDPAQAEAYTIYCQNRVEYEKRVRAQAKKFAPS
NALP1 inh: inhibitors of NALP1 inflammasome in yeast; inhibition, % at 10 µM; S. cerevisiae NALP1/ASC/caspase-1 growth, X-gal OD620, 72 h; 280,000 tested, 0.61% active; in the data active means inhibition mostly above about 24%, no sharp cut-off; inactive means mostly below about 32%
IMP-1 inh: blocks Pseudomonas aeruginosa IMP-1 metallo-beta-lactamase. 290,000 tested, 0.45% active. purified IMP-1, nitrocefin hydrolysis, epi-absorbance fluorescence. inhibition, % at 5.6 µM;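 active means inhibition above the mean plus 3 SD of all compounds in the same screening run, cut at about 4.5% in these data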
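System: purified recombinant IMP-1 beta-lactamase. Medium: Zinc- and detergent-supplemented HEPES buffer, pH 7.1. Compound: one 5.6 µM dose […]. Schedule: 15 min preincubation plus 25 min reaction at 25 °C. Technique: Epi-absorbance fluorescence, 480 nm excitation, 530 nm emission.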
SUMO Mot1 rescue: blocks SUMOylation pathway, rescuing yeast Mot1-301 growth | S. cerevisiae Mot1-301 growth rescue, ATP luminescence, 38.5C; percent above DMSO median, 100 means doubled | growth rescue, % at 18.8 µM | 320,000 tested, 1% active | AID 2716;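 active means every valid replicate shows activation above 250% relative to neutral control wells; inactive means the rest, any valid replicate at or below 250%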
A number is an active result.

For O=C(O)c1cc(S(=O)(=O)N2CCN(C(=O)c3ccco3)CC2)c(Cl)cc1Cl the results were VIM-2 inhibitor inactive, DNA FID counter inactive, UBC9 SUMO inh inactive, NALP1 inh inactive, IMP-1 inh inactive and SUMO Mot1 rescue inactive.
COCCn1c(=O)[nH]c2cc(C(=O)Nc3cc(C)cc(C)c3)ccc2c1=O was read as VIM-2 inhibitor inactive, DNA FID counter inactive, UBC9 SUMO inh inactive, NALP1 inh inactive, IMP-1 inh inactive and SUMO Mot1 rescue inactive.
`Clc1nnc(N/N=C/c2ccccc2)c2ccccc12` gave VIM-2 inhibitor inactive, DNA FID counter inactive, UBC9 SUMO inh inactive, NALP1 inh inactive, IMP-1 inh inactive and SUMO Mot1 rescue inactive.
Screening O=C(NCC(=O)N1CCOCC1)c1ccc(Cl)c(Cl)c1 returned SUMO Mot1 rescue inactive.
CCn1c(/C=C/c2c[nH]c3ccccc23)nc2ccccc2c1=O was read as VIM-2 inhibitor inactive, DNA FID counter inactive, UBC9 SUMO inh inactive, NALP1 inh inactive, IMP-1 inh inactive and SUMO Mot1 rescue inactive.
`CC1CCN(CCCCOc2ccccc2Br)CC1` gave VIM-2 inhibitor inactive, DNA FID counter inactive, UBC9 SUMO inh inactive, NALP1 inh inactive, IMP-1 inh inactive and SUMO Mot1 rescue inactive.
Cc1ccc(C)c(C(=O)COC(=O)C2CCN(c3ccc(C(F)(F)F)cn3)CC2)c1 was read as SUMO Mot1 rescue inactive.
`CCOc1ccccc1NC(=O)CSc1ccccc1` gave VIM-2 inhibitor inactive, DNA FID counter inactive, UBC9 SUMO inh inactive, NALP1 inh 27, IMP-1 inh inactive and SUMO Mot1 rescue inactive.
Screening Cc1cc(Cl)c(OCCOCCN2CCC(C)CC2)c(Br)c1 returned VIM-2 inhibitor inactive, DNA FID counter inactive, UBC9 SUMO inh inactive, NALP1 inh 52, IMP-1 inh inactive and SUMO Mot1 rescue inactive.
Cc1ccnc(NC2CCCCC2)c1 was read as VIM-2 inhibitor inactive, DNA FID counter inactive, UBC9 SUMO inh inactive, NALP1 inh 21, IMP-1 inh inactive and SUMO Mot1 rescue inactive.
`Cc1ccc(C(=O)CSc2nnc(CNc3ccc(F)cc3)o2)cc1` gave VIM-2 inhibitor inactive, DNA FID counter inactive, UBC9 SUMO inh inactive, NALP1 inh inactive, IMP-1 inh inactive and SUMO Mot1 rescue inactive.
CCN(CC)CCSc1nc2ccccc2c(=S)n1-c1ccccc1 was read as VIM-2 inhibitor inactive, DNA FID counter 45, UBC9 SUMO inh inactive, NALP1 inh inactive, IMP-1 inh inactive and SUMO Mot1 rescue inactive.
`O=C(Cc1c(F)cccc1Cl)Nc1nccs1` gave VIM-2 inhibitor inactive, DNA FID counter inactive, UBC9 SUMO inh inactive, NALP1 inh inactive, IMP-1 inh inactive and SUMO Mot1 rescue inactive.
`CN(C)c1ccc(NC(=O)c2sc(SCC(=O)Nc3ccc(Br)cc3)nc2N)cc1` gave VIM-2 inhibitor inactive, DNA FID counter inactive, UBC9 SUMO inh 55, NALP1 inh inactive, IMP-1 inh inactive and SUMO Mot1 rescue inactive.
For COc1ccc(N2CCN(C(=O)CNC(=O)Cc3ccccc3)CC2)cc1 the results were VIM-2 inhibitor inactive, DNA FID counter inactive, UBC9 SUMO inh inactive, NALP1 inh inactive, IMP-1 inh inactive and SUMO Mot1 rescue inactive.
For CCCCc1ccc(NC(=S)NCCN2CCOCC2)cc1 the results were VIM-2 inhibitor inactive, DNA FID counter inactive, UBC9 SUMO inh inactive, NALP1 inh inactive, IMP-1 inh inactive and SUMO Mot1 rescue 731.
Screening CC(C)NC(=O)CC1(C(=O)NCc2ccc(Cl)cc2)CCCC1 returned VIM-2 inhibitor inactive, DNA FID counter inactive, UBC9 SUMO inh inactive, NALP1 inh inactive, IMP-1 inh inactive and SUMO Mot1 rescue 302.
CCOC(=O)C(=Cc1cc(=O)c(OC)co1)C(=O)OCC was read as VIM-2 inhibitor inactive, DNA FID counter inactive, UBC9 SUMO inh inactive, NALP1 inh 85 and IMP-1 inh inactive.
Screening O=c1c2[nH]c3ccc(F)cc3c2ncn1CCCn1ccnc1 returned VIM-2 inhibitor 8.0, DNA FID counter inactive, UBC9 SUMO inh inactive, NALP1 inh inactive, IMP-1 inh inactive and SUMO Mot1 rescue inactive.
CC(=O)COc1ccc2c3c(c(=O)oc2c1C)CCCCC3 was read as VIM-2 inhibitor inactive, DNA FID counter inactive, UBC9 SUMO inh inactive, NALP1 inh inactive, IMP-1 inh inactive and SUMO Mot1 rescue inactive.
For C=CCc1c(C)[nH]c(=S)c(C#N)c1C the results were VIM-2 inhibitor inactive, DNA FID counter inactive, UBC9 SUMO inh inactive, NALP1 inh inactive, IMP-1 inh 9.3 and SUMO Mot1 rescue inactive.
Screening CCn1c(C)nc2cc(C(=O)N/N=C/c3ccc(O)c(O)c3O)ccc21 returned VIM-2 inhibitor inactive, DNA FID counter inactive, UBC9 SUMO inh 68, NALP1 inh inactive and IMP-1 inh inactive.
For Cc1nc(C(F)(F)F)ccc1C(=O)Nc1ccccc1F the results were VIM-2 inhibitor inactive, DNA FID counter inactive, UBC9 SUMO inh inactive, NALP1 inh inactive, IMP-1 inh inactive and SUMO Mot1 rescue inactive.
Screening Cn1c(-c2ccc(C=O)s2)nc2c3ccccc3c3ccccc3c21 returned VIM-2 inhibitor inactive, DNA FID counter inactive, UBC9 SUMO inh 97.4, NALP1 inh 32.0, IMP-1 inh inactive and SUMO Mot1 rescue inactive.
`CCOc1ccc(CCNC(=O)Cn2ccc3ccccc3c2=O)cc1OCC` gave VIM-2 inhibitor inactive, DNA FID counter inactive, UBC9 SUMO inh inactive, NALP1 inh inactive, IMP-1 inh inactive and SUMO Mot1 rescue inactive.
Screening CCCNC(=O)c1c(O)c2cccc3c2n(c1=O)CCC3 returned VIM-2 inhibitor inactive, DNA FID counter inactive, UBC9 SUMO inh inactive, NALP1 inh inactive, IMP-1 inh inactive and SUMO Mot1 rescue inactive.
`Cn1c(=O)c2c(=O)cc(N)[nH]c2n(C)c1=O` gave VIM-2 inhibitor inactive, DNA FID counter inactive, UBC9 SUMO inh inactive, NALP1 inh inactive, IMP-1 inh inactive and SUMO Mot1 rescue inactive.
Screening CC(=O)N1CCN(C(=O)CCC(=O)O)CC1 returned VIM-2 inhibitor inactive, DNA FID counter inactive, UBC9 SUMO inh inactive, IMP-1 inh inactive and SUMO Mot1 rescue inactive.
